ChEMBL document CHEMBL1134394, “Synthesis and biological activity of aminoguanidine and diaminoguanidine analogues of the antidiabetic/antiobesity agent 3-guanidinopropionic acid” (2001)
“And” between values parts separate entries of the source, which are not always exact repeats. Equal values may be shown once. Each block holds one compound with its values, some of them ahead of it.

Columns and labels:
[1] = In vivo blood glucose was determined in obese, hyperglycemic, hyperinsulinemic, insulin-resistant KKAy mice after a dose of 500 mg/kg for 4 days; format: functional, Mus musculus
[2] = system: Mus musculus; experiment: Terminal lean body weight was determined in ob/ob mice after oral administration for two weeks (control = 25+/-1); format: functional
[3] = target: Creatine kinase M-type (Homo sapiens) (UniProt P06732); experiment: Reaction rate of creatine kinase was determined (relative to creatine)
Chain of Creatine kinase M-type (Homo sapiens) (P06732 whole entry): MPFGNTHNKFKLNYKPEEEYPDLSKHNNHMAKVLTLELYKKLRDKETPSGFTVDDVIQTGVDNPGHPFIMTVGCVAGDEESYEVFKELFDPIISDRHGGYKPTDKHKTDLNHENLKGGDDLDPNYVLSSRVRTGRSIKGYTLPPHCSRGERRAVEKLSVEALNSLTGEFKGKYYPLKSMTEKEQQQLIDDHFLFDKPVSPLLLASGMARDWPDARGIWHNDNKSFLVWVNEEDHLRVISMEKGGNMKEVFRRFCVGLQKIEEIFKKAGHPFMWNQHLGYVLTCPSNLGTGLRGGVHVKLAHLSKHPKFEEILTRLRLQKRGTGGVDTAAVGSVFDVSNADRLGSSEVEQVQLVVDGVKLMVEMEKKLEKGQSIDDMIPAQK

[4] = system: Mus musculus; experiment: Terminal blood glucose level was determined in ob/ob mice after oral administration for two weeks (control = 226+/-29); format: functional
In short: (§1)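 ob/ob mice on Purina 5015 chow, given drug as admixture in milled chow for 14 days. Intake measured from food-bowl weight change. Blood from retro-orbital sinus, heparinized, kept on ice and analyzed promptly. Blood glucose measured before and after treatment. Group sizes 8–15, housed at 21 °C on 12 h light–dark cycle; two-way ANOVA, Student–Newman–Keuls post hoc.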

[5] = system: Mus musculus; experiment: In vivo blood glucose was determined in obese,hyperglycemic,hyperinsulinemic,insulin-resistant KKAy mice after a dose of 500 mg/kg for 4 days; format: functional
In short: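 KKAy mice (obese, hyperinsulinemic) grouped into treated and control (n = 6) after pretest glucose on an Alpkem autoanalyzer. Compound given in food at 500 mg/kg for 4 days, then nonfasting blood glucose measured. Result expressed as treated/control (T/C). Wilcoxon rank-sum test applied when T/C < 0.80.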

[6] = system: Rhesus monkey; experiment: Post-prandial plasma insulin was determined in insulin-resistant Rhesus monkeys after a treatment sequence of placebo followed by a dose of 3 mg/kg/day; format: functional, organism-based; conditions: Cercopithecidae
In short: (§2)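 Insulin-resistant rhesus monkeys (ovariectomized females, 15–30 years) dosed orally once daily around 8 a.m., drug dissolved in diet orange soda and drunk voluntarily from a syringe tip. Sequence: placebo, 10 mg/kg/day, placebo, 3 mg/kg/day; placebo phases averaged. Meal tolerance test in conscious animals: glucose and insulin after overnight fast and for 3 h after a liquid meal. Insulin by double-antibody RIA (125I-porcine insulin tracer, human insulin standard); repeated-measures ANOVA, Tukey post hoc.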

[7] = system: Mus musculus; experiment: Average daily food consumption was determined in ob/ob mice after oral administration for two weeks (control = 90+/-3); format: functional
[8] = system: Rhesus monkey; experiment: Fasting plasma insulin was determined in insulin-resistant Rhesus monkeys after a treatment sequence of placebo followed by a dose of 10 mg/kg/day; format: functional, organism-based; conditions: Cercopithecidae
In short: (§3)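 Ovariectomized female rhesus monkeys aged 15–30 y, with fasting insulin and glucose elevated over the colony norm. Compound dissolved in diet orange soda and drunk voluntarily from a syringe once daily at ~8:00 a.m. Sequence: placebo, 10 mg/kg/day, placebo, 3 mg/kg/day; placebo phases averaged. Overnight fast. Insulin by double-antibody RIA (guinea pig anti-human insulin, 125I-porcine insulin tracer, human insulin standard). Repeated-measures ANOVA, Tukey post hoc.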

[9] = species: Mus musculus; experiment: Initial blood glucose level was determined in ob/ob mice (control=228+/-19); format: functional; in short: as §1
[10] = species: Mus musculus; experiment: Initial body weight was determined in ob/ob mice (control=55+/-1); format: functional
[11] = species: Mus musculus; experiment: Average daily dose was determined in ob/ob mice(control=0); format: functional
[12] = system: Mus musculus; experiment: Terminal body weight was determined in ob/ob mice after oral administration for two weeks (control = 53+/-1); format: functional
[13] = system: Rhesus monkey; experiment: Fasting plasma glucose was determined in insulin-resistant Rhesus monkeys after a treatment sequence of placebo followed by a dose of 3 mg/kg/day; format: functional, organism-based; conditions: Cercopithecidae; in short: as §2
[14] = system: Rhesus monkey; experiment: Fasting plasma insulin was determined in insulin-resistant Rhesus monkeys after a treatment sequence of placebo followed by a dose of 3 mg/kg/day; format: functional, organism-based; conditions: Cercopithecidae; in short: as §3
[15] = system: Mus musculus; experiment: Terminal fat body weight was determined in ob/ob mice after oral administration for two weeks (control = 28+/-0.9); format: functional
[16] = system: Rhesus monkey; experiment: Post-prandial plasma insulin was determined in insulin-resistant Rhesus monkeys after a treatment sequence of placebo followed by a dose of 10 mg/kg/day; format: functional, organism-based; conditions: Cercopithecidae; in short: as §2
[17] = Inhibition of creatine transport was assessed from Percent inhibition of [C14] creatine uptake; format: functional; design: concentration or dose not given beside the values; conditions: dose or concentration not given here
[18] = target: Creatine kinase M-type (Homo sapiens) (UniProt P06732); experiment: Reaction rate of creatine kinase was determined at 50 mM concentration (relative to creatine)

SMILES: N=C(NN)NCCC(=O)O
MISS T/C [1]: 0.83

SMILES: N/N=C(\N)N(N)CC(=O)O
Body weight [2]: <22 g
Reaction rate [3]: 0
Blood glucose [4]: <57 mg/dL
blood glucose treated/control ratio [5]: <0.43
AUC [6]: 38 mU min dl-1
Food intake [7]: <52 g/kg
Plasma insulin [8]: 35 uU ml-1
Blood glucose [9]: 228 mg/dL
Body weight [10]: <59 g
Dose [11]: 26 mg/kg
Body weight [12]: <44 g
Plasma glucose [13]: 81 mg/dL and < 64 mg/dL
Plasma insulin [14]: 41 uU ml-1
Body weight [15]: <22 g
AUC [16]: 30 mU min dl-1

SMILES: N=C(N)/N=C(\N)NCCS(=O)O
MISS T/C [1]: 0.92

SMILES: N/C(=N/NCC(=O)O)N/N=C/c1ccccc1
MISS T/C [1]: 0.89

SMILES: CN1NC(=O)CN=C1NN
MISS T/C [1]: 1.16

SMILES: N=C(NN)NNCC(=O)O
Body weight [2]: <22 g
Reaction rate [3]: 0
Blood glucose [4]: <85 mg/dL
blood glucose treated/control ratio [5]: 0.69
Food intake [7]: 81 g/kg
Blood glucose [9]: 226 mg/dL
Body weight [10]: 52 g
Dose [11]: 406 mg/kg
inhibition [17]: 26%
Body weight [12]: <43 g
Body weight [15]: <20 g

SMILES: Nc1nncc(O)n1
MISS T/C [1]: 0.98

SMILES: N=C(N)NNC(C(=O)O)c1ccccc1 (stereo not given)
MISS T/C [1]: 1.11

SMILES: Cl.Cl.N/C(CNCC(=O)O)=N\O
MISS T/C [1]: 0.88

SMILES: N=C(N)N/N=C(/C(=O)O)c1ccccc1
MISS T/C [1]: 1.04

Reaction rate [18]: 0.24
SMILES: N=C(N)NNCC(=O)O
blood glucose treated/control ratio [5]: <0.61
inhibition [17]: 36%

SMILES: Cl.NNC1=NC(=O)CNN1
MISS T/C [1]: 1

SMILES: N/N=C(/NCC(=O)O)Nc1cc[nH]n1
MISS T/C [1]: 0.89

SMILES: C[C@H](N=C(NN)NN)C(=O)O
MISS T/C [1]: 0.57

SMILES: NNc1nncc(O)n1
MISS T/C [1]: 0.84

SMILES: N=C(N)/N=C(\N)NCCC(=O)O
MISS T/C [1]: 0.88

SMILES: N/N=C(/NCC(=O)O)NNC(N)=O
MISS T/C [1]: 0.86

SMILES: CN(NC(=NCC(=O)O)NN(C)C(=O)OC(C)(C)C)C(=O)OC(C)(C)C
MISS T/C [1]: 0.85

SMILES: N=C(N)/N=C(\N)NCCCC(=O)O
MISS T/C [1]: 1.05

SMILES: NNC(=NCCC(=O)O)NN
MISS T/C [1]: 0.78

SMILES: CN(/N=C/C(=O)O)C(=N)N
MISS T/C [1]: 0.95

SMILES: Cl.O=C(O)/C=N/Nc1ccccn1
MISS T/C [1]: <0.73

SMILES: N=C(NN)NCC(=O)O
Body weight [2]: 23 g
Blood glucose [4]: 97 mg/dL
MISS T/C [1]: 0.51
Food intake [7]: 87 g/kg
Blood glucose [9]: 227 mg/dL
Body weight [10]: 52 g
Dose [11]: 436 mg/kg
Body weight [12]: 46 g
Body weight [15]: 23 g

SMILES: CC/C(=N\N=C(N)N)C(=O)O.Cl
MISS T/C [1]: 0.77

SMILES: NN1CCNN=C1NCC(=O)O
MISS T/C [1]: 0.77

SMILES: CC(C)(C)OC(=O)NCC/N=C(\NN)NCC(=O)O
MISS T/C [1]: 0.81

SMILES: Cl.Cl.N=C(CN)NCC(=O)O
MISS T/C [1]: 0.95

SMILES: N/N=C(\NN)N[C@@H](Cc1ccccc1)C(=O)O
MISS T/C [1]: 0.88

SMILES: COC(=O)CC/N=C(\N)C(=N)N.Cl.Cl
MISS T/C [1]: 1

SMILES: Nc1nncn1NCC(=O)O
MISS T/C [1]: 0.96

SMILES: CCC(NN=C(N)N)C(=O)O (stereo not given)
MISS T/C [1]: 1.08

SMILES: CC(C)[C@H](N=C(NN)NN)C(=O)O
MISS T/C [1]: 0.56

SMILES: N=C(N)NCC(=O)O [GUANIDINO ACETATE]
MISS T/C [1]: <0.62

SMILES: O=C(O)/C=N/NC1=NCCN1
MISS T/C [1]: 1.01

SMILES: COC(=O)CNN=C(N)N.Cl
MISS T/C [1]: 1.12

SMILES: N/N=C(\NCCO)NCC(=O)O
MISS T/C [1]: 1.01

SMILES: N=C(N)NNCCC(=O)O
MISS T/C [1]: 1.11

SMILES: CCCCCC/C(=N\N=C(N)N)C(=O)O
MISS T/C [1]: 0.73

SMILES: N=C(N)NNC(Cc1ccccc1)C(=O)O (stereo not given)
MISS T/C [1]: 0.87

SMILES: CNC(=N)N/N=C/C(=O)O
MISS T/C [1]: 0.94

SMILES: Cc1cc(C)n(NC(=NCC(=O)O)Nn2nc(C)cc2C)n1
MISS T/C [1]: 1
